Holding throughout (type): functional
The subject of experiment [1] is Rattus norvegicus. The experiment in a line: Anti-inflammatory activity against Carrageenan-induced paw oedema rat model at 10 mg/kg after 1 hr. The method, boiled down:
(§1)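 Rat carrageenan paw oedema; compound dosed orally as suspension in 1% carboxymethyl cellulose, six rats per group. Paw volume by mercury displacement plethysmography immediately before and at the stated time after carrageenan injection. Percent oedema inhibition computed from pre/post paw volumes of treated versus vehicle-control rats; one-way ANOVA versus control.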
A general note: The carrageenan paw model is a standard test of acute inflammation.

Experiment [2] has as its system Rattus norvegicus. The experiment in a line: Anti-inflammatory activity against Carrageenan-induced paw oedema rat model at 10 mg/kg after 3 hrs. In a few lines: as §1
Experiment [3] relates to Mus musculus. The experiment can be described thus: Analgesic activity in Wistar Albino mouse at 20 mg/kg, po after 3 hrs by tail-flick technique. In a few lines: (§2)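 Tail-flick in Wistar albino mice (25–35 g, either sex, randomly selected), compound given orally as suspension in 1% carboxymethyl cellulose; six animals per group. Reaction time read before dosing and after dosing, cut-off 10 s. Percent analgesic activity = (T2 − T1)/(10 − T1) × 100, T1/T2 being pre/post reaction times; mean of n = 6, one-way ANOVA versus control.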

Experiment [4] deals with Mus musculus. The experiment can be described thus: Analgesic activity in Wistar Albino mouse at 20 mg/kg, po after 30 mins by tail-flick technique. In a few lines: as §2
In experiment [5] the test system is Rattus norvegicus. The experiment can be described thus: Anti-inflammatory activity against Carrageenan-induced paw oedema rat model at 20 mg/kg after 3 hrs. The method, boiled down: as §1
The subject of experiment [6] is Mus musculus. The experiment in a line: Analgesic activity in Wistar Albino mouse at 20 mg/kg, po after 1 hr by tail-flick technique. The method, boiled down: as §2
In experiment [7] the test system is Mus musculus. The experiment can be described thus: Analgesic activity in Wistar Albino mouse at 10 mg/kg, po after 2 hrs by tail-flick technique. In a few lines: as §2
The subject of experiment [8] is Rattus norvegicus. The experiment can be described thus: Anti-inflammatory activity against Carrageenan-induced paw oedema rat model at 20 mg/kg after 2 hrs. In a few lines: as §1
For experiment [9], the system named is Mus musculus. The experiment can be described thus: Analgesic activity in Wistar Albino mouse at 10 mg/kg, po after 1 hr by tail-flick technique. The method, boiled down:
as §2

The test system of experiment [10] is Mus musculus. The experiment can be described thus: Analgesic activity in Wistar Albino mouse at 20 mg/kg, po after 2 hrs by tail-flick technique. The method, boiled down: as §2
The subject of experiment [11] is Rattus norvegicus. The experiment can be described thus: Anti-inflammatory activity against Carrageenan-induced paw oedema rat model at 10 mg/kg after 30 mins. In a few lines: as §1
Experiment [12] concerns Rattus norvegicus. The experiment in a line: Anti-inflammatory activity against Carrageenan-induced paw oedema rat model at 10 mg/kg after 2 hrs. The method, boiled down: as §1
The test system of experiment [13] is Mus musculus. The experiment in a line: Analgesic activity in Wistar Albino mouse at 10 mg/kg, po after 30 mins by tail-flick technique. In a few lines: as §2
The subject of experiment [14] is Mus musculus. The experiment in a line: Analgesic activity in Wistar Albino mouse at 10 mg/kg, po after 3 hrs by tail-flick technique. In a few lines:
as §2

For experiment [15], the system named is Rattus norvegicus. The experiment can be described thus: Anti-inflammatory activity against Carrageenan-induced paw oedema rat model at 20 mg/kg after 30 min. In a few lines:
as §1

The subject of experiment [16] is Rattus norvegicus. The experiment in a line: Anti-inflammatory activity against Carrageenan-induced paw oedema rat model at 20 mg/kg after 1 hr. The method, boiled down:
as §1

Regarding `O=c1c2ccccc2nc(N/N=C\c2ccccc2[N+](=O)[O-])n1-c1ccccc1`, the Activity in the experiment with Rattus norvegicus [1] was 29%; in the experiment with Rattus norvegicus [2], 22%; in the experiment with Mus musculus [3], 39%; in the experiment with Mus musculus [4] it was 42%; in the experiment on Rattus norvegicus [5], 30%; in the experiment with Mus musculus [6], 46%. Further, the Activity with Mus musculus [7] is 39%; in the experiment on Rattus norvegicus [8], 36%; in the experiment on Mus musculus [9], 36%; in the experiment with Mus musculus [10], 49%; in the experiment on Rattus norvegicus [11] it was 27%; in the experiment on Rattus norvegicus [12], 34%. The Activity came to 35% with Mus musculus [13], 30% in the experiment on Mus musculus [14], 32% with Rattus norvegicus [15] and 33% in the experiment with Rattus norvegicus [16].

For the compound `O=c1c2ccccc2nc(NN=C(c2ccccc2)c2ccccc2)n1-c1ccccc1`, the Activity is recorded as 33% with Rattus norvegicus [1]; 26% in the experiment with Rattus norvegicus [2]; 36% with Mus musculus [3]; 39% in the experiment with Mus musculus [4]; 35% with Rattus norvegicus [5]; 41% with Mus musculus [6]. The Activity is given as 41% in the experiment with Mus musculus [7]; 42% in the experiment with Rattus norvegicus [8]; 36% in the experiment with Mus musculus [9]; 46% with Mus musculus [10]; 27% with Rattus norvegicus [11]; 35% with Rattus norvegicus [12]. Further, the Activity is on record as 33% with Mus musculus [13], 29% with Mus musculus [14], 36% in the experiment on Rattus norvegicus [15] and 39% in the experiment with Rattus norvegicus [16].

As to `O=C1Nc2ccccc2/C1=N\Nc1nc2ccccc2c(=O)n1-c1ccccc1`, the Activity in the experiment on Rattus norvegicus [1] is on record as 30%; in the experiment on Rattus norvegicus [2] it was 23%; in the experiment on Mus musculus [3], 35%; in the experiment on Mus musculus [4] it was 47%; in the experiment on Rattus norvegicus [5], 30%; in the experiment with Mus musculus [6], 51%. Moreover, the Activity is 40% in the experiment with Mus musculus [7]; 39% in the experiment with Rattus norvegicus [8]; 37% in the experiment on Mus musculus [9]; 55% in the experiment with Mus musculus [10]; 27% in the experiment on Rattus norvegicus [11]; 31% with Rattus norvegicus [12]. Also, the Activity with Mus musculus [13] is given as 36%; in the experiment with Mus musculus [14], 30%; in the experiment on Rattus norvegicus [15] it was 32%; with Rattus norvegicus [16], 36%.

`O=c1c2ccccc2nc(NN=C2CCCCC2)n1-c1ccccc1`: the Activity in the experiment with Rattus norvegicus [1] is 33%; in the experiment with Rattus norvegicus [2], 27%; in the experiment with Mus musculus [3], 37%; with Mus musculus [4], 50%; with Rattus norvegicus [5], 35%; in the experiment on Mus musculus [6], 51%. Besides, the Activity with Mus musculus [7] was determined as 46%; in the experiment on Rattus norvegicus [8], 42%; in the experiment on Mus musculus [9], 40%; in the experiment with Mus musculus [10], 53%; in the experiment with Rattus norvegicus [11], 29%; with Rattus norvegicus [12], 36%. Moreover, the Activity with Mus musculus [13] is listed as 33%; in the experiment with Mus musculus [14], 25%; in the experiment on Rattus norvegicus [15] it was 39%; in the experiment with Rattus norvegicus [16], 42%.

As for `O=c1c2ccccc2nc(N/N=C\c2ccc([N+](=O)[O-])cc2)n1-c1ccccc1`, the Activity in the experiment with Rattus norvegicus [1] is recorded as 28%; with Rattus norvegicus [2] it was 20%; in the experiment on Mus musculus [3], 33%; with Mus musculus [4] it was 38%; with Rattus norvegicus [5] it was 32%; in the experiment with Mus musculus [6] it was 45%. The Activity in the experiment on Mus musculus [7] came to 39%; in the experiment on Rattus norvegicus [8] it was 36%; in the experiment on Mus musculus [9], 39%; in the experiment with Mus musculus [10], 47%; in the experiment on Rattus norvegicus [11], 25%; with Rattus norvegicus [12], 30%. Also, the Activity is reported as 34% with Mus musculus [13], 27% in the experiment with Mus musculus [14], 35% in the experiment with Rattus norvegicus [15] and 35% with Rattus norvegicus [16].

With `O=c1c2ccccc2nc(N/N=C\c2ccccc2)n1-c1ccccc1`, the Activity is listed as 32% with Rattus norvegicus [1]; 29% in the experiment with Rattus norvegicus [2]; 31% in the experiment with Mus musculus [3]; 46% in the experiment with Mus musculus [4]; 26% in the experiment on Rattus norvegicus [5]; 50% in the experiment with Mus musculus [6]. The Activity in the experiment on Mus musculus [7] is listed as 41%; in the experiment with Rattus norvegicus [8] it was 43%; with Mus musculus [9], 38%; in the experiment with Mus musculus [10], 53%; with Rattus norvegicus [11] it was 28%; with Rattus norvegicus [12], 35%. For the same compound, the Activity in the experiment with Mus musculus [13] came out at 35%; with Mus musculus [14], 29%; in the experiment with Rattus norvegicus [15], 36%; with Rattus norvegicus [16], 40%.

Turning to `CCC/C(C)=N/Nc1nc2ccccc2c(=O)n1-c1ccccc1`, the Activity with Rattus norvegicus [1] was 41%; in the experiment with Rattus norvegicus [2] it was 33%; with Mus musculus [3] it was 45%; in the experiment with Mus musculus [4], 56%; in the experiment with Rattus norvegicus [5], 41%; in the experiment on Mus musculus [6], 62%. The Activity in the experiment on Mus musculus [7] is listed as 50%; in the experiment on Rattus norvegicus [8] it was 60%; in the experiment with Mus musculus [9], 48%; with Mus musculus [10], 62%; with Rattus norvegicus [11], 35%; with Rattus norvegicus [12], 42%. Also, the Activity with Mus musculus [13] worked out at 43%; with Mus musculus [14], 33%; in the experiment with Rattus norvegicus [15] it was 46%; in the experiment with Rattus norvegicus [16] it was 58%.

As for `CC/C(C)=N/Nc1nc2ccccc2c(=O)n1-c1ccccc1`, the Activity is listed as 36% in the experiment on Rattus norvegicus [1]; 26% in the experiment on Rattus norvegicus [2]; 42% with Mus musculus [3]; 55% with Mus musculus [4]; 36% with Rattus norvegicus [5]; 59% with Mus musculus [6]. Moreover, the Activity is recorded as 50% in the experiment on Mus musculus [7]; 47% with Rattus norvegicus [8]; 43% with Mus musculus [9]; 61% with Mus musculus [10]; 32% with Rattus norvegicus [11]; 37% in the experiment on Rattus norvegicus [12]. In addition, the Activity with Mus musculus [13] stood at 41%; in the experiment with Mus musculus [14], 31%; in the experiment on Rattus norvegicus [15], 38%; with Rattus norvegicus [16] it was 45%.

On to `CCC(CC)=NNc1nc2ccccc2c(=O)n1-c1ccccc1`, for which the Activity stood at 35% in the experiment on Rattus norvegicus [1]; 32% in the experiment with Rattus norvegicus [2]; 49% in the experiment on Mus musculus [3]; 63% in the experiment on Mus musculus [4]; 36% with Rattus norvegicus [5]; 69% with Mus musculus [6]. Besides, the Activity in the experiment on Mus musculus [7] stood at 58%; with Rattus norvegicus [8], 56%; in the experiment with Mus musculus [9], 55%; in the experiment with Mus musculus [10], 72%; in the experiment with Rattus norvegicus [11], 34%; in the experiment with Rattus norvegicus [12], 39%. Moreover, the Activity is listed as 49% in the experiment with Mus musculus [13], 41% in the experiment with Mus musculus [14], 43% in the experiment on Rattus norvegicus [15] and 52% in the experiment on Rattus norvegicus [16].

With `O=c1c2ccccc2nc(N/N=C\c2ccccc2Cl)n1-c1ccccc1`, the Activity with Rattus norvegicus [1] is recorded as 24%; in the experiment on Rattus norvegicus [2], 20%; in the experiment on Mus musculus [3] it was 36%; in the experiment on Mus musculus [4], 37%; with Rattus norvegicus [5], 25%; in the experiment with Mus musculus [6] it was 39%. For the same compound, the Activity came out at 37% in the experiment with Mus musculus [7]; 35% in the experiment with Rattus norvegicus [8]; 30% in the experiment with Mus musculus [9]; 42% in the experiment on Mus musculus [10]; 21% in the experiment with Rattus norvegicus [11]; 26% in the experiment on Rattus norvegicus [12]. For the same compound, the Activity is 29% in the experiment on Mus musculus [13], 25% in the experiment on Mus musculus [14], 27% in the experiment on Rattus norvegicus [15] and 32% in the experiment on Rattus norvegicus [16].

In the case of `Cc1ccccc1/C=N\Nc1nc2ccccc2c(=O)n1-c1ccccc1`, the Activity with Rattus norvegicus [1] stood at 32%; in the experiment with Rattus norvegicus [2], 28%; in the experiment with Mus musculus [3], 39%; with Mus musculus [4], 45%; in the experiment with Rattus norvegicus [5] it was 30%; with Mus musculus [6], 46%. Further, the Activity in the experiment with Mus musculus [7] is listed as 40%; in the experiment with Rattus norvegicus [8] it was 42%; in the experiment on Mus musculus [9], 39%; in the experiment with Mus musculus [10] it was 48%; in the experiment with Rattus norvegicus [11] it was 30%; in the experiment on Rattus norvegicus [12] it was 33%. Also, the Activity is recorded as 35% in the experiment on Mus musculus [13], 33% in the experiment with Mus musculus [14], 36% in the experiment with Rattus norvegicus [15] and 39% with Rattus norvegicus [16].

For the compound `Cc1ccc(/C=N\Nc2nc3ccccc3c(=O)n2-c2ccccc2)cc1`, the Activity is on record as 33% in the experiment on Rattus norvegicus [1]; 25% in the experiment on Rattus norvegicus [2]; 40% in the experiment on Mus musculus [3]; 43% in the experiment on Mus musculus [4]; 36% in the experiment with Rattus norvegicus [5]; 47% with Mus musculus [6]. Also, the Activity with Mus musculus [7] came out at 40%; with Rattus norvegicus [8], 43%; in the experiment with Mus musculus [9], 40%; in the experiment on Mus musculus [10], 50%; in the experiment with Rattus norvegicus [11], 28%; with Rattus norvegicus [12], 34%. In addition, the Activity was 37% with Mus musculus [13], 33% in the experiment on Mus musculus [14], 38% in the experiment on Rattus norvegicus [15] and 38% in the experiment on Rattus norvegicus [16].
